From PubChem
CASP6 VEID inh: caspase-6 (human) enzyme inhibition; P55212; actives 0.53% (n = 350,000); inhibition, % at 12.5 µM; purified caspase-6, Z-VEID-R110 cleavage fluorescence;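 active means mean inhibition across replicates at least about 35%, with every replicate also reaching that limit, limit read from the data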
ARNT-TACC3 inh: disruptors of human ARNT/TACC3 interaction; Q9Y6A5; AlphaScreen His-ARNT PAS-B/GST-TACC3 binding, luminescence; TACC3 fragment carries E629A point mutation; inhibition, % at 9.99 µM; actives 0.66% (n = 390,000);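 active means mean inhibition of replicates at least 50% and at least half of replicates each reaching 50%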
rRNA inh HTS: inhibitors of bacterial rRNA selective over humanized ribosomes; actives 1.6% (n = 350,000); E. coli WT GFP vs humanized-ribosome RFP mutants, fluorescence, 24 h; hits give low values; DMSO median 0, no signal -100; GFP signal change (wild-type ribosome), % (concentration not given with the values);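 active means significant combined selectivity score with lowered wild-type GFP, culture density cut under 30%, mutant RFP and density less affected; inactive means any of these conditions unmet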
S100A4 MyoIIA: S100A4-myosin IIA interaction inhibition; actives 0.14% (n = 360,000); inhibition, % at 10.7 µM; P26447; S100A4/TAMRA-MyoIIA peptide fluorescence polarization; AID 652163;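 active means mean inhibition of at least 70% across replicates, with every replicate also reaching that level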
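Material: human S100A4 monomer with TAMRA-labelled myosin IIA peptide; buffer or medium: HEPES pH 7.2 with CaCl2, KCl, NaCl, DTT, Triton; compound dosing: one concentration per compound; schedule: 5 min incubation before reading; benchmarks: neutral control DMSO, positive control TFP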
PGC1a acetyl inh: lowers PGC1a acetylation signal in U2OS cells | AID 651687 | AlphaScreen anti-acetyl-lysine; with virally co-expressed GCN5 acetyltransferase | actives 0.17% (n = 350,000) | inhibition, % at 15.6 µM;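 active means every replicate shows inhibition of at least 40%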
ERAP1 inh: ERAP1 (human) enzyme inhibition; Q9NZ08; recombinant ERAP1, Leu-AMC fluorescence, 60 min; inhibition, % at 10.7 µM; actives 0.15% (n = 340,000); AID 652197;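 active means mean replicate inhibition of at least 30%, or all replicates individually reaching that 30% level; inactive means mean below 30% and not every replicate reaching it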
Target sequence (Q9NZ08 whole entry, looked up): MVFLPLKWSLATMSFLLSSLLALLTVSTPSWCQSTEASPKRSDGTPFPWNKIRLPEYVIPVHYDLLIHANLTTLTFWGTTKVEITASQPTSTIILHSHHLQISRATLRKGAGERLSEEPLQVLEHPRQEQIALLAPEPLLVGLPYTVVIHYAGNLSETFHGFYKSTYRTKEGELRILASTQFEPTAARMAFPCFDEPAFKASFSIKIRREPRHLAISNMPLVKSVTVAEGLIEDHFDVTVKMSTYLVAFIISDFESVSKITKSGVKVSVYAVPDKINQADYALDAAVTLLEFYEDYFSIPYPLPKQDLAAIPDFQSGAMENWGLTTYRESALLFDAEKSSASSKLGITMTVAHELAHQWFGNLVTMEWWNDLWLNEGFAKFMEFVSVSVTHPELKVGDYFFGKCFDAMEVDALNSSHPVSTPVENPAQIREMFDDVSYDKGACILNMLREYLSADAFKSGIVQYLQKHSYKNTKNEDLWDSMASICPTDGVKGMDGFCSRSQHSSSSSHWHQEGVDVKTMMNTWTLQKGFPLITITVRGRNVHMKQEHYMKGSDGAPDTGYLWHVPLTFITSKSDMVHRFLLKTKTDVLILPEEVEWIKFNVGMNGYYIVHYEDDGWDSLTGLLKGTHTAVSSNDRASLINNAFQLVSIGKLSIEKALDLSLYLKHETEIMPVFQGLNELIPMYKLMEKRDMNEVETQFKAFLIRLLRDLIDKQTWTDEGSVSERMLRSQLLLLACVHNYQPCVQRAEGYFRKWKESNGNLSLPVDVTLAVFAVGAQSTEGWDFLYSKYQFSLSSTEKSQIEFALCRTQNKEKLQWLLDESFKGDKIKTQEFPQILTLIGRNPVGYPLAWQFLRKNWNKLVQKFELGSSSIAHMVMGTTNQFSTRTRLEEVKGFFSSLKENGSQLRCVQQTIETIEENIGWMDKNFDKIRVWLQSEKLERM
ARNT Alpha ctr: AlphaScreen artifact in ARNT/TACC3 counter-screen; shares compounds with ARNT-TACC3 inh; His-ARNT PASB-GST AlphaScreen artifact counter-screen, luminescence; AC50, µM (top dose mostly 68 µM); actives 50% (n = 1,200); AID 651705;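 active means every separate test run was called active for a drop in luminescence, with AC50 within twice the top valid dose, actives reach about 71 µM in these data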
Large screens that a line does not name were inactive (follow-up assays come after a bar, where shown); ! = not confirmed by another sample. In the library only some 2.4% were active in any assay of this set; here they are far more common.

COc1ccccc1NC(=S)NN=C(C)c1ccccn1	ARNT-TACC3 inh 64.8
Cc1nn(-c2ccccc2)c(N)c1Sc1ccccc1[N+](=O)[O-]	rRNA inh HTS -37.0 (no result: PGC1a acetyl inh)
C[C@H](CO)N1C[C@H](C)[C@@H](CN(C)S(=O)(=O)c2ccc(F)cc2)Oc2cc(Br)ccc2S1(=O)=O	rRNA inh HTS -25.1!
C[C@H]1CCCCO[C@H](CN(C)Cc2ccncc2)[C@@H](C)CN([C@@H](C)CO)C(=O)c2cc(NC(=O)NC3CCCCC3)ccc2O1	none
Cc1nc2c(-c3ccc(F)cc3)c(C)[nH]n2c(=O)c1Cl	rRNA inh HTS -23.1
Cc1cccc(OCc2nc(-c3ccccn3)n[nH]2)c1	ARNT-TACC3 inh 67.4 (no result: CASP6 VEID inh, rRNA inh HTS, S100A4 MyoIIA, ERAP1 inh) | ARNT Alpha ctr 35µM
O=C(Cc1ccccc1)Nc1nc2ccccc2s1	none (no result: CASP6 VEID inh, rRNA inh HTS, S100A4 MyoIIA, ERAP1 inh)
Cc1nc(-c2ccccn2)sc1C(=O)Nc1ccc(F)cc1	none (no result: CASP6 VEID inh, rRNA inh HTS, S100A4 MyoIIA, ERAP1 inh)
CCCCCc1cc(=O)oc2c(C(CCN(CC)CC)c3ccc(N(C)C)cc3)c(OC)cc(OC)c12 (stereo not drawn)	ARNT-TACC3 inh 50 | ARNT Alpha ctr 12µM
C/C=C/c1ccc2c(c1)O[C@H](CN(C)C(=O)C1CCOCC1)[C@@H](C)CN([C@@H](C)CO)S2(=O)=O	none
C[C@H](CO)N1C[C@H](C)[C@@H](CN(C)CC2CCCCC2)OCCCC[C@H](C)Oc2ccc(NS(=O)(=O)c3ccccc3)cc2C1=O	none
CC(=O)NC(C)c1cc(Cl)c2cccnc2c1O (stereo not drawn)	ARNT-TACC3 inh 51.7 | ARNT Alpha ctr 35.7µM
Oc1ccc(CN2CCc3ccccc3C2)c2cccnc12	ARNT-TACC3 inh 67 (no result: CASP6 VEID inh, rRNA inh HTS, S100A4 MyoIIA, PGC1a acetyl inh, ERAP1 inh) | ARNT Alpha ctr 3.7µM
COc1ccc2c3c([nH]c2c1)[C@H](CO)N(C(=O)Nc1ccc(F)cc1)CC31CCN(S(=O)(=O)c2cccc(C)c2)CC1	none (no result: ARNT-TACC3 inh, PGC1a acetyl inh)
COC(=O)c1[nH]c2cc(OC)c(OC)cc2c1NC(=O)Oc1ccccc1	ARNT-TACC3 inh 35 (no result: CASP6 VEID inh, rRNA inh HTS, S100A4 MyoIIA, ERAP1 inh) | ARNT Alpha ctr inactive
Cc1cc2cc(CNC(=O)Nc3ccc(Cl)c(Cl)c3)ccc2n1C	S100A4 MyoIIA 79.8 (no result: PGC1a acetyl inh)
COc1cc(CNCc2ccccn2)ccc1OCc1c(Cl)cccc1Cl	ARNT-TACC3 inh 56, rRNA inh HTS -46 | ARNT Alpha ctr inactive
CNCCCNC(=O)c1ccc(/C=N/O)nc1	ARNT-TACC3 inh 61 (no result: PGC1a acetyl inh)
C[C@@H]1CN([C@@H](C)CO)C(=O)c2cc(NS(C)(=O)=O)ccc2O[C@@H](C)CCCCO[C@H]1CN(C)C(=O)CCC(F)(F)F	none
CCOc1ccccc1N1CCN(C(=O)c2cc3c(C)cc(C)cc3[nH]2)CC1	none
CCN(CC(=O)NCc1cccs1)CC(=O)Nc1cccc(S(N)(=O)=O)c1	ARNT-TACC3 inh 26.3 (no result: PGC1a acetyl inh) | ARNT Alpha ctr inactive
CCc1nc(SCC(=O)O)c(C#N)c2c1CCCC2	none (no result: PGC1a acetyl inh)
Cc1nc(SCC(=O)O)c(C#N)c2c1CCCC2	CASP6 VEID inh 39.1
O=[N+]([O-])c1ccc(N2CCC(O)CC2)nc1	none (no result: ARNT-TACC3 inh, PGC1a acetyl inh)
Cc1noc(C)c1NC(=O)N(C)C[C@H]1Oc2c(NC(=O)Nc3ccc(C(F)(F)F)cc3)cccc2C(=O)N([C@@H](C)CO)C[C@H]1C	none
CC(C)NC(=O)N(C)C[C@H]1Oc2ccc(NC(=O)Nc3ccc(C(F)(F)F)cc3)cc2CC(=O)N([C@H](C)CO)C[C@H]1C	none
COc1cccc(NC(=O)N2CC(=O)N3[C@H](C2)[C@@H](c2ccc(C#CC4CCCC4)cc2)[C@@H]3CO)c1	none (no result: ARNT-TACC3 inh, PGC1a acetyl inh)
CNS(=O)(=O)c1cccc(C(=O)OCC(=O)c2c(N)n(Cc3ccccc3)c(=O)n(C)c2=O)c1	rRNA inh HTS -26.0 (no result: PGC1a acetyl inh)
Nc1nc(CN2CCN(Cc3ccccc3)CC2)nc(Nc2ccc3c(c2)OCCO3)n1	ARNT-TACC3 inh 60 (no result: CASP6 VEID inh, rRNA inh HTS, S100A4 MyoIIA, PGC1a acetyl inh, ERAP1 inh) | ARNT Alpha ctr inactive
COc1ccc(OCC(=O)Nc2ccccc2C(=O)Nc2ccc(C(=O)O)cc2)cc1	none
COc1cc(CNCc2ccccn2)ccc1OCc1cccc(Cl)c1	ARNT-TACC3 inh 53, rRNA inh HTS -41 | ARNT Alpha ctr inactive
